Data as given in ChEMBL document CHEMBL2169796, “Antiproliferative and antimigratory actions of synthetic long chain n-3 monounsaturated fatty acids in breast cancer cells that overexpress cyclooxygenase-2” (J Med Chem, 2012).
Active and inactive are the calls of the source. No cut-off for these calls is given here.

Experiments:
MDA-MB-468 [1] = assay: Cytotoxicity against human MDA-MB-468 cells assessed as reduction in viable cells after 48 hrs by trypan blue exclusion assay; format: functional
Procedure, shortened: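 COX-2-overexpressing MDA-MB-468 transfectants exposed to fatty acids at 20 and 50 μM for 48 h; viable cells counted by trypan blue exclusion, expressed as decrease from control.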

[2] = biological target: T1, Prostaglandin G/H synthase 2 (Homo sapiens) (UniProt P35354); assay: Inhibition of COX2 overexpressed in human MDA-MB-468 cells assessed as reduction in basal PGE2 level at 50 uM over 48 hrs by LC-MS-MS assay relative to control; format: cell-based
T1 sequence (whole entry): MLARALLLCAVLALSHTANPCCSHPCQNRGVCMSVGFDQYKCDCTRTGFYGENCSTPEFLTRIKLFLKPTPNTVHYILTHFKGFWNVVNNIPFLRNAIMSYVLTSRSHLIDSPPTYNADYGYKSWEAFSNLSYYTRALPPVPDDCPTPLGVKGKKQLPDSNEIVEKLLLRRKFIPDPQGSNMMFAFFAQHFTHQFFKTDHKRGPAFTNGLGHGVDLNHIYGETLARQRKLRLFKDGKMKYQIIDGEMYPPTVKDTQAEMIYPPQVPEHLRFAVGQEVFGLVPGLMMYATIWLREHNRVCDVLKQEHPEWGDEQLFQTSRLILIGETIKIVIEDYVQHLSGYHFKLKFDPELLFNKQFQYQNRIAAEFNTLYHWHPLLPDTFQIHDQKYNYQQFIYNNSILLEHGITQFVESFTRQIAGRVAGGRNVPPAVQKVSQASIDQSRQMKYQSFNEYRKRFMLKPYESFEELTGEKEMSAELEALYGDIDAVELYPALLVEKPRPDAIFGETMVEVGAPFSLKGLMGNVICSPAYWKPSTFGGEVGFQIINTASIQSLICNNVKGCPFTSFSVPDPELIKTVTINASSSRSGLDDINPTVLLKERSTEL
Procedure, shortened: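 Intact COX-2-overexpressing MDA-MB-468 cells given fatty acid (50 μM) for 48 h without added substrate; basal PGE2 in medium measured by LC-MS-MS, as % of control.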

MDA-MB-468 [3] = assay: Antiproliferative activity against human MDA-MB-468 cells after 24 hrs by MTT assay; format: functional, cell-based
MDA-MB-468 [4] = assay: Antiproliferative activity against human MDA-MB-468 cells after 48 hrs by MTT assay; format: functional, cell-based; details: MDA-MB-468, 48 h
MDA-MB-468 [5] = assay: Proapoptotic activity in human MDA-MB-468 cells assessed as activation of caspase-3 by luminometry; format: functional, cell-based
MDA-MB-468 [6] = assay: Inhibition of cell invasion in human MDA-MB-468 cells overexpressing COX-2 at 20 uM after 20 hrs by matrigel droplet assay relative to untreated-control; format: functional
Procedure, shortened: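 Cells (3.5 × 10^6/mL) mixed with Matrigel, 20 μL droplets set 5 min at 37 °C, then covered with endothelial growth medium-2 with 10% FBS containing fatty acid (10 or 20 μM) for 20 h at 37 °C, 5% CO2; cells migrating out of droplets counted by phase-contrast microscopy, vs DMSO control.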

[7] = biological target: T1, Prostaglandin G/H synthase 2 (Homo sapiens); assay: Inhibition of COX-2 overexpressed in human MDA-MB-468 cell lysate assessed as reduction in arachidonic acid-induced PGE2 formation at 50 uM by LC-MS-MS assay; values are per cent of control
[8] = biological target: T1, Prostaglandin G/H synthase 2 (Homo sapiens); assay: Inhibition of COX2 overexpressed in human MDA-MB-468 cells assessed as reduction in basal PGE2 level at 50 uM over 48 hrs by LC-MS-MS assay relative to control; values are per cent of control
MDA-MB-468 [9] = assay: Inhibition of cell invasion in human MDA-MB-468 cells overexpressing COX-2 at 20 uM after 20 hrs by matrigel droplet assay relative to untreated-control; values are per cent of control; details: MDA-MB-468, 20 h
[10] = biological target: T1, Prostaglandin G/H synthase 2 (Homo sapiens); assay: Inhibition of peroxidase activity of COX-2 overexpressed in human MDA-MB-468 cells at 50 uM by spectrophotometry; values are per cent of control
[11] = biological target: T1, Prostaglandin G/H synthase 2 (Homo sapiens); assay: Inhibition of COX2 overexpressed in human MDA-MB-468 cells assessed as reduction in arachidonic acid-induced PGE2 production at 50 uM over 48 hrs by LC-MS-MS assay relative to control; values are per cent of control
MDA-MB-468 [12] = assay: Inhibition of cell invasion in human MDA-MB-468 cells overexpressing COX-2 at 10 uM after 20 hrs by matrigel droplet assay relative to untreated-control; values are per cent of control; details: MDA-MB-468, 20 h
[13] = biological target: T1, Prostaglandin G/H synthase 2 (Homo sapiens); assay: Inhibition of COX-2 overexpressed in human MDA-MB-468 cell lysate assessed as reduction in arachidonic acid-induced PGE2 formation at 50 uM by LC-MS-MS assay; format: cell-free
Procedure, shortened: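 Lysate of confluent COX-2-overexpressing MDA-MB-468 cells incubated with heme (10 μM), arachidonic acid (20 μM) and analogue (50 μM) in Tris-HCl 100 mM pH 8.0; quenched with ice-cold acetonitrile plus PGE2-d4, SPE cleanup, PGE2 quantified by negative-ion ESI LC-MS-MS.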

SMILES	Activity (MDA-MB-468 [1])	inhibition [2]	Activity (MDA-MB-468 [3])	IC50 (MDA-MB-468 [4]) [µM]	EC50 (MDA-MB-468 [5]) [µM]	inhibition (MDA-MB-468 [6])	residual activity [7] [%]	residual activity [8] [%]	level, % of control at 20 µM (MDA-MB-468 [9]) [%]	residual activity [10] [%]	residual activity [11] [%]	level, % of control at 10 µM (MDA-MB-468 [12]) [%]	inhibition [13]
CC/C=C\CCCCCCCCCCCCCC(=O)O	inactive	inactive	Dose-dependent effect	> 100	54	inactive							
CC/C=C\CCCCCCCCCCCC(=O)O	25%	inactive	Dose-dependent effect	> 100	> 100	inactive							
CCCCC/C=C\C/C=C\C/C=C\C/C=C\CCCC(=O)O [ARACHIDONIC ACID]				> 100	> 100								
CC/C=C\CCCCCCCCCCCCCCCC(=O)O	inactive		Dose-dependent effect	31	43		42	46	75	62			
CC/C=C\CCCCCCCCCCCCCCCCC(=O)O	inactive		Dose-dependent effect	9.3	12		42	49	59	54	40		
CC/C=C\CCCCCCCCCCCCCCCCCC(=O)O	inactive		Dose-dependent effect	21	26		42	45	48	58	40	48	
CC/C=C\CCCCCCCCCCCCCCC(=O)O	20%	inactive	Dose-dependent effect	36	43	inactive				71			Active
CC/C=C\CCCCCCCCCCCCC(=O)O	inactive	inactive	Dose-dependent effect	> 100	69	inactive							
CC/C=C\C/C=C\C/C=C\C/C=C\C/C=C\CCCC(=O)O [ICOSAPENT]				> 100	> 100								
